Assay results pooled from the literature.
Each line is one published result; the experiments were not run side by side.
Target: Phosphatidylinositol 4-phosphate 5-kinase type-1 gamma (PIP5K1C, Homo sapiens, UniProt O60331)

| SMILES | assay | conditions | quantity | value |
| --- | --- | --- | --- | --- |
| Cc1cc(NC(=O)c2cccc3cc(-c4cccc5[nH]nc(N)c45)ccc23)ccc1F | enzyme activity, inhibitor | 0.1 µM | activity vs control | 110% |
| COc1cc(Cl)c(C(=O)N[C@@H](CN[C@H]2CC[C@@H](N)CC2)Cc2ccc(C#N)cc2)cc1-c1ccc(CN[C@H](C)c2ccc(C)cc2)o1 | enzyme activity, inhibitor | 1 µM | remaining activity | 96% |
| CN1CC(Oc2cnc(C#N)cc2-c2ccn3nc(NC(=O)C4CC4)cc3c2)C1 | enzyme activity, inhibitor | 1 µM | inhibition | -3% |
| CS(=O)(=O)Nc1cccc(-c2csc(NC(=O)CSc3nc4nccnc4c(=O)n3CCc3ccccc3)n2)c1 | enzyme activity, inhibitor | 10 µM | inhibition | 0% |
| Nc1ncnc2occ(-c3ccc(NC(=O)Nc4cc(C(F)(F)F)ccc4F)cc3)c12 | cell-free assay | 20 µM | remaining signal | 0% |
| CC1=C(C#N)C(c2ccc3c(c2)c(NC(=O)c2ccccc2C)nn3C)C(C#N)=C(C)N1 | cell-free assay, competition with immobilised ligand | 1 µM | remaining binding | 91% |
| Cc1cnc(NC2CCOCC2)nc1-n1cnc(C(=O)NC(CN)c2cc(F)cc(Cl)c2)c1 (centres unmarked) | enzyme activity, inhibitor, radiometric | 1 µM | remaining activity | 96% |
| Cc1ccc(C(=O)Nc2ccc(CN3CCN(C)CC3)c(C(F)(F)F)c2)cc1C#Cc1cnc2cccnn12 | cell-free assay | 23.5 nM | remaining signal | 100% |
| CNCc1ccccc1-c1csc([C@@H](C)Nc2nc(C)nc3cc(OC)c(OC)cc23)c1 | cell-free assay, competition with immobilised ligand | 1 µM | remaining binding | 88% |
| O=C(CSc1nc2nccnc2c(=O)n1CCc1ccccc1)Nc1nccs1 | enzyme activity, inhibitor | 10 µM | inhibition | 12% |
| Cc1ccc(NC(=O)c2ccc(C)c(C(F)(F)F)c2)cc1C#Cc1nn(C2CCC(O)CC2)c2ncnc(N)c12 (centres unmarked) | cell-free assay | 10 µM | remaining signal | 98% |
